The structures appear in SMILES notation. Activity calls are given as the source filed them. The calls are words filed in the database; no cut-off is given here.

In data set [1] the target is Neuropeptide Y receptor type 2 (Homo sapiens) (UniProt P49146). In words: Displacement of [125I]-Peptide YY from neuropeptide Y Y2 receptor in human KAN-TS cells at 10 uM relative to control. Type of data set: cell-based. The gist of the method:
(§1)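 Tested once at 10 μM in a commercial radioligand binding panel of 68 GPCRs, ion channels, kinases and transporters. Activity is given as displacement of each radioligand relative to control.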
(In general: In a radioligand displacement assay an active substance lowers the binding of a labelled ligand.)

Another data set relates to Brain. In words: AUC in CD-1 mouse brain at 10 mg/kg, ip by LC-MS/MS analysis. Type of data set: ADME, organism-based. Further details: dose 10 mg/kg, route intraperitoneal. The following applies: in vivo.
The target in data set [2] is Metabotropic glutamate receptor 1 (Rattus norvegicus) (UniProt P23385). Nature of the data set: Allosteric modulation of rat mGlu1 receptor expressed in HEK293 cells assessed as effect on glutamate-induced calcium mobilization at 10 uM. Type of data set: functional, cell-based.
Chain of Metabotropic glutamate receptor 1 (Rattus norvegicus) (P23385 19-1199 limits assumed): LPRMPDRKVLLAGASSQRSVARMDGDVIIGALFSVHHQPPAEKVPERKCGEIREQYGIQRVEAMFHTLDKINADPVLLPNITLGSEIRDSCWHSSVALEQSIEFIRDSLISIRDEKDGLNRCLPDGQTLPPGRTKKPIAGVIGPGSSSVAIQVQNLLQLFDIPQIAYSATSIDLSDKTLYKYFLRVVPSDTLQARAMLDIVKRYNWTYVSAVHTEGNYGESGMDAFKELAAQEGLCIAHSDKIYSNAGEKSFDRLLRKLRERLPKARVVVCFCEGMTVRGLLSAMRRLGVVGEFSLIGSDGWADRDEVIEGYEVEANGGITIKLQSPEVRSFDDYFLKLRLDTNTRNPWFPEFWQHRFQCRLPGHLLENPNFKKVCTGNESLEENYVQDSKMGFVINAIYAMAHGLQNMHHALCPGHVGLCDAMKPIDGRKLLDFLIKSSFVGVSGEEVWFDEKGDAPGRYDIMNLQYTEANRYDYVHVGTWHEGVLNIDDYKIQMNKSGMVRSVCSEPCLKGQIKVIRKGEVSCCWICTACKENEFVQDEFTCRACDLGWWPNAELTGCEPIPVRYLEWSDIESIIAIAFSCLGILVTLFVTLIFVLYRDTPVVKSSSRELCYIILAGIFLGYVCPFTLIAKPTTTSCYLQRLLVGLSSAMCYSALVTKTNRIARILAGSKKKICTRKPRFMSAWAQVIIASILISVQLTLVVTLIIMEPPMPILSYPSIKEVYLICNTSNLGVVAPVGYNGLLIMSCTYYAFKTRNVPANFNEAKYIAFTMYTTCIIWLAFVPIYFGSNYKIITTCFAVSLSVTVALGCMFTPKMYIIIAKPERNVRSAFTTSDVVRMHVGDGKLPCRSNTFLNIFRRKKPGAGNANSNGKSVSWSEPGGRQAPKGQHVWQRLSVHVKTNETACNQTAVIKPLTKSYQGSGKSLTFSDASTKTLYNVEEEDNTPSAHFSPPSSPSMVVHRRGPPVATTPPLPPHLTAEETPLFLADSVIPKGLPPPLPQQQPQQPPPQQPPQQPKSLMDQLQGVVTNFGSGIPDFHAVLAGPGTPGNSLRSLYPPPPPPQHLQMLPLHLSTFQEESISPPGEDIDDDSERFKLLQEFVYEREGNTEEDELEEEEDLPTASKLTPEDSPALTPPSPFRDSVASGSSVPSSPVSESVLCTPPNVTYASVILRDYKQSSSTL
Data set [3] concerns the target Beta-2 adrenergic receptor (Homo sapiens) (UniProt P07550). In words: Displacement of [3H]-CGP-12177 from human recombinant adrenergic beta2 receptor expressed in CHO cells at 10 uM relative to control. Type of data set: cell-based. The gist of the method:
as §1

The target of data set [4] is Muscarinic acetylcholine receptor M1 (Homo sapiens) (UniProt P11229). In words: Displacement of [3H]-N-Methylscopolamine from human recombinant muscarinic M1 receptor expressed in CHO-K1 cells at 10 uM relative to control. It is filed as cell-based. In outline: as §1
Chain of Muscarinic acetylcholine receptor M1 (Homo sapiens) (P11229 whole entry): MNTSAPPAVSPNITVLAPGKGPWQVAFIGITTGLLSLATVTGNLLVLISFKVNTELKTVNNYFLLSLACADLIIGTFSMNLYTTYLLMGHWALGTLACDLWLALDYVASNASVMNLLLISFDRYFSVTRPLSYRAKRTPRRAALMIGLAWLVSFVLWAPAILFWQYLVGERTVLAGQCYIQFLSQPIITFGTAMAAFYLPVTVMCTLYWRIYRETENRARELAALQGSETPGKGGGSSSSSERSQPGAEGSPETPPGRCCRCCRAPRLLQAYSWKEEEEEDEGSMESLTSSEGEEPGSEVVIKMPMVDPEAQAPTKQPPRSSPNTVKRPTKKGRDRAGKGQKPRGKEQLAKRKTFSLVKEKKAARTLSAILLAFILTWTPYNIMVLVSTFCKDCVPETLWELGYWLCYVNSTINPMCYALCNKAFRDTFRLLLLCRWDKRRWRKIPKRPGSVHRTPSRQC
A further data set is filed under the species Mus musculus. In words: Displacement of [125I]-Interleukin-1beta from IL-1 receptor in mouse 3T3-SWISS cells at 10 uM relative to control. Type of data set: cell-based. In outline: as §1
For a further data set, the system named is CHO-K1. In words: Displacement of [3H]-Spiperone from human recombinant dopamine D4.2 receptor expressed in CHO-K1 cells at 10 uM relative to control. Type of data set: cell-based.
Data set [5] deals with Platelet-activating factor receptor (Homo sapiens) (UniProt P25105). In words: Displacement of [3H]-PAF from platelet activating factor receptor in human platelets at 10 uM relative to control. The gist of the method: as §1
Data set [6] deals with Mu-type opioid receptor (Homo sapiens) (UniProt P35372). In words: Displacement of [3H]-Diprenorphine from human recombinant mu opioid receptor expressed in CHO-K1 cells at 10 uM relative to control. It is filed as cell-based. The gist of the method: as §1
Chain of Mu-type opioid receptor (Homo sapiens) (P35372 whole entry): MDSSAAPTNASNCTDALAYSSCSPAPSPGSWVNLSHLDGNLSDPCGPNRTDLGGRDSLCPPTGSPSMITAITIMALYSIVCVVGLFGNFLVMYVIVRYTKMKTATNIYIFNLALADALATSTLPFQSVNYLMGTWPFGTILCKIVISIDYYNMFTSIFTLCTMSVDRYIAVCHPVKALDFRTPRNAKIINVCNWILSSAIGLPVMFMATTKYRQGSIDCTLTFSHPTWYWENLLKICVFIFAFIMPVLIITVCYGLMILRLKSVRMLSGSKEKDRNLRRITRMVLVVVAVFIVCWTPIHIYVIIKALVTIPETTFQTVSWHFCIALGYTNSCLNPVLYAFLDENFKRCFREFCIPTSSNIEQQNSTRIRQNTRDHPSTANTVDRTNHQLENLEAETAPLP
Data set [7] addresses T1, Glutamate NMDA receptor (Rattus norvegicus) (UniProt P35439+Q00959+Q00960+Q00961+Q62645+Q8VHN2+Q9R1M7). In words: Displacement of [3H]-CGP-39653 from NMDA receptor agonist binding site in rat cerebral cortex at 10 uM relative to control. It is filed as tissue-based. In outline: as §1
In data set [8] the target is T1, Glutamate NMDA receptor (Rattus norvegicus). In words: Displacement of [3H]-MDL 105,519 from NMDA receptor glycine binding site in rat cerebral cortex at 10 uM relative to control. It is filed as tissue-based. The gist of the method: as §1
In data set [9] the target is Estrogen receptor (Homo sapiens) (UniProt P03372). Nature of the data set: Displacement of [3H]-Estradiol from human recombinant ERalpha receptor expressed in insect Sf9 cells at 10 uM relative to control. In outline:
as §1

For another data set, the species on record is Rattus norvegicus. In words: Displacement of [3H]-Rolipram from rolipram binding site in rat brain at 10 uM relative to control. Type of data set: tissue-based.
For data set [10], the target named is B2 bradykinin receptor (Homo sapiens) (UniProt P30411). In words: Displacement of [3H]-Bradykinin from human recombinant bradykinin B2 receptor expressed in rat Chem-1 cells at 10 uM relative to control. Type of data set: cell-based. The gist of the method:
as §1

Data set [11] has as its target Androgen receptor (Homo sapiens) (UniProt P10275). Nature of the data set: Displacement of [3H]-Methyltrienolone from androgen receptor in human LNCAP cells at 10 uM relative to control. It is filed as cell-based. In outline: as §1
Data set [12] concerns the target Alpha-1D adrenergic receptor (Homo sapiens) (UniProt P25100). Nature of the data set: Displacement of [3H]-Prazosin from human recombinant adrenergic alpha1D receptor expressed in HEK293 cells at 10 uM relative to control. It is filed as cell-based.
Data set [13] concerns the target Adenosine receptor A1 (Homo sapiens) (UniProt P30542). In words: Displacement of [3H]-DPCPX from human recombinant adenosine A1 receptor expressed in CHO cells at 10 uM relative to control. It is filed as cell-based. The gist of the method:
as §1

Chain of Neuropeptide Y receptor type 2 (Homo sapiens) (P49146 whole entry): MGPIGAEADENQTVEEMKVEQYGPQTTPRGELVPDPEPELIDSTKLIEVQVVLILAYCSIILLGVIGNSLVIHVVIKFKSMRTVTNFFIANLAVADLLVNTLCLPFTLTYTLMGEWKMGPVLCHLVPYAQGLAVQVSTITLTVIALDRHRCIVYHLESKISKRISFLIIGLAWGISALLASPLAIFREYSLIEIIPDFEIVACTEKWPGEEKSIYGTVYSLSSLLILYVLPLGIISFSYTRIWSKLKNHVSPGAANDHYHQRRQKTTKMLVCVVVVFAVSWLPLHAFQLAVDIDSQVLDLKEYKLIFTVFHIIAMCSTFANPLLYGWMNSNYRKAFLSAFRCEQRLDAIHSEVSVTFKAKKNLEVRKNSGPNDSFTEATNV
Chain of Alpha-1D adrenergic receptor (Homo sapiens) (P25100 whole entry): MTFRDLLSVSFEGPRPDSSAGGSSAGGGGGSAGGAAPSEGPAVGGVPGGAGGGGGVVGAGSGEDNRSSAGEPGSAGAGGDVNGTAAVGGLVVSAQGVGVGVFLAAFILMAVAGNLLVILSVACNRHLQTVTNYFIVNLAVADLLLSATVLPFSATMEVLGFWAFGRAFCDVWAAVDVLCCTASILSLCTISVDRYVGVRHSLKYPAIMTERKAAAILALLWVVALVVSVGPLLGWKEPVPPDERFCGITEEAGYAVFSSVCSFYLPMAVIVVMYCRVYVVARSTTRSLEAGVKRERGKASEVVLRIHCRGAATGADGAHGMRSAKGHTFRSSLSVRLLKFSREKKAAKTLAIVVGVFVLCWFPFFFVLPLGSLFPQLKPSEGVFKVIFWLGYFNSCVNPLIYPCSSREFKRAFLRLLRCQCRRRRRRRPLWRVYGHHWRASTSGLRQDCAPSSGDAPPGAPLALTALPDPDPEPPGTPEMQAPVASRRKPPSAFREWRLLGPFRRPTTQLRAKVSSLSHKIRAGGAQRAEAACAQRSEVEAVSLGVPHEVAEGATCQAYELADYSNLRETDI
Chain of Beta-2 adrenergic receptor (Homo sapiens) (P07550 whole entry, looked up): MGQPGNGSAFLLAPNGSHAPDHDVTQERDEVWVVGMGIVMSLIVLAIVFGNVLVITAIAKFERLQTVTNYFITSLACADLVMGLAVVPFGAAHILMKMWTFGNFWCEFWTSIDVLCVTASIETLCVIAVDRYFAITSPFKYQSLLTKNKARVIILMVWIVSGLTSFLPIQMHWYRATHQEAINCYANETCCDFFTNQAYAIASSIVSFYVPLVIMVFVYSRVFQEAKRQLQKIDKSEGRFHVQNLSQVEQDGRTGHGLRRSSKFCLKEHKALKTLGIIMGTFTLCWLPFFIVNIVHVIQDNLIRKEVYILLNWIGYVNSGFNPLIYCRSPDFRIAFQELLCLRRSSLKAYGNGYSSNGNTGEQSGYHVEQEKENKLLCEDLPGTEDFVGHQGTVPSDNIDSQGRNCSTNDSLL
Chain of Adenosine receptor A1 (Homo sapiens) (P30542 whole entry): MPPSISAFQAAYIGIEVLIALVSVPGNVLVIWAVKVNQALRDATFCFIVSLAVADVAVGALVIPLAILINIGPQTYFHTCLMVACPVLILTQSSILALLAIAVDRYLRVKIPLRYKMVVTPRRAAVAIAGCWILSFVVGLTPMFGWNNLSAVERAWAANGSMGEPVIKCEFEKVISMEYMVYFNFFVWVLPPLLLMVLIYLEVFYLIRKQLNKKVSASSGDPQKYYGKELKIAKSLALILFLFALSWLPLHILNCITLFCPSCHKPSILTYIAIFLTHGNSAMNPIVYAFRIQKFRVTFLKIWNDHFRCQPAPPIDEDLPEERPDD
Chain of Estrogen receptor (Homo sapiens) (P03372 whole entry): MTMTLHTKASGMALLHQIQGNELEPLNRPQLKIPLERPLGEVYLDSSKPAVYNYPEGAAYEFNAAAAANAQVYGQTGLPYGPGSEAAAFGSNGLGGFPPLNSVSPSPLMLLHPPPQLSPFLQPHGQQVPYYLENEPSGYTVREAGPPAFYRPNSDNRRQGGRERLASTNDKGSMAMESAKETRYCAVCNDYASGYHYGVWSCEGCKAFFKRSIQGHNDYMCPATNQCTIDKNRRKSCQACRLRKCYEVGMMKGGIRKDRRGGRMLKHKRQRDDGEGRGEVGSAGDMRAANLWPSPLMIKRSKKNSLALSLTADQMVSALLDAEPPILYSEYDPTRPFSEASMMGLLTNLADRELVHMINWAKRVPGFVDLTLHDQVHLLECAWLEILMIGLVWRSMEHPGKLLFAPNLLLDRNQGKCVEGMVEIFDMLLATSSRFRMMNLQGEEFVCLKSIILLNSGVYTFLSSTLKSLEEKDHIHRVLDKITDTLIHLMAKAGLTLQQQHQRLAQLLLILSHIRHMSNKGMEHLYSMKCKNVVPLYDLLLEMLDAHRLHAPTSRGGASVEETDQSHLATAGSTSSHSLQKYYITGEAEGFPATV
Chain of B2 bradykinin receptor (Homo sapiens) (P30411 whole entry): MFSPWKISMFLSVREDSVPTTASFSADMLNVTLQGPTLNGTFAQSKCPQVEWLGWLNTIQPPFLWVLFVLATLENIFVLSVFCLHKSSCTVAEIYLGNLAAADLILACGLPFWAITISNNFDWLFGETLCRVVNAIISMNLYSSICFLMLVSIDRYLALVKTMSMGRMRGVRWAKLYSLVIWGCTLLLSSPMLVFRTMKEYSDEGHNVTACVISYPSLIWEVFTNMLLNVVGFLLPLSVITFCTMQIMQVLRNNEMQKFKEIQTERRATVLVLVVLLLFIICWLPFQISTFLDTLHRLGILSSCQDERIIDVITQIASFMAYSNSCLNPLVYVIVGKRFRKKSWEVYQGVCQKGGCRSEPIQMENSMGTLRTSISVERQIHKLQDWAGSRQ

In the case of `Cc1csc(NC(=O)c2cc(F)cc(Oc3cncnc3)c2)n1`, the inhibition (in data set [1]; in data set [3]; in [4]; in the data set filed under Mus musculus; in the data set with CHO-K1; in data set [5]) was more than 35% each time. The inhibition (in data set [6]; in data set [7]; in [8]; in data set [9]; in the data set filed under Rattus norvegicus; in [10]) was more than 35% throughout. Also, the inhibition in [11], in [12] and in data set [13] was more than 35% throughout. Also, the AUC in the data set with Brain worked out at 696 ng·h/g. In addition, the result in data set [2] was inactive.

The record behind these values is ChEMBL document CHEMBL2439973, “Discovery of VU0409106: A negative allosteric modulator of mGlu5 with activity in a mouse model of anxiety” (Bioorg Med Chem Lett, 2013).
